For assay [1], the target named is T1, Adenosine receptor A2a (Homo sapiens, UniProt P29274). The assay can be described thus: Displacement of [3H]-ZM 241,385 from human A2A adenosine receptor expressed in CHO cell membranes after 60 mins by scintillation counting method. The essentials: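 hA2A CHO membranes (50 µg protein/100 µl), 1 nM [3H]-ZM 241385, graded test concentrations, 60 min at 4°C in 50 mM Tris-HCl pH 7.4 with 10 mM MgCl2. Nonspecific: 1 µM ZM 241385.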

In assay [2] the target is T1, Adenosine receptor A2a. The assay can be described thus: Antagonist activity at human A2A adenosine receptor expressed in CHO cells assessed as inhibition of CGS21680-stimulated cAMP level after 30 mins by Alphascreen assay. Type of assay: functional, cell-based. In a few lines: (§1)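 Same hA2A CHO cAMP experiment run in presence of CGS 21680 (10 nM); compounds at varied concentrations, AlphaScreen cAMP detection (30 min, then 1 h). IC50 via sigmoid nonlinear regression, Emax efficacy; four experiments in triplicate, mean ± SEM.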
On the technique in general: cAMP levels reflect the balance of adenylyl cyclase and phosphodiesterase activity.

Assay [3] addresses T1, Adenosine receptor A2a. The assay can be described thus: Inverse agonist activity at human A2A adenosine receptor expressed in CHO cells assessed as inhibition of basal cAMP level after 30 mins by Alphascreen assay. Type of assay: functional, cell-based. In a few lines: (§2)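 hA2A CHO cells exposed to varied compound concentrations without agonist, measuring decrease of basal cAMP; AlphaScreen detection (30 min acceptor beads, then 1 h donor beads with biotinylated cAMP). IC50 from sigmoid nonlinear fit, Emax efficacy; mean ± SEM.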

For assay [4], the target named is T1, Adenosine receptor A2a. In words: Inverse agonist activity at human A2A adenosine receptor expressed in CHO cells assessed as inhibition of basal cAMP level after 30 mins by Alphascreen assay relative to control. The assay is classed as functional, cell-based. The essentials:
as §2

Assay [5] concerns the target T1, Adenosine receptor A2a. In words: Antagonist activity at human A2A adenosine receptor expressed in CHO cells assessed as inhibition of CGS21680-stimulated cAMP level after 30 mins by Alphascreen assay relative to control. The assay is classed as functional, cell-based. In a few lines:
as §1

The target of assay [6] is T2, Adenosine receptor A3 (Homo sapiens, UniProt P0DMS8).
T2 sequence (P0DMS8 whole entry): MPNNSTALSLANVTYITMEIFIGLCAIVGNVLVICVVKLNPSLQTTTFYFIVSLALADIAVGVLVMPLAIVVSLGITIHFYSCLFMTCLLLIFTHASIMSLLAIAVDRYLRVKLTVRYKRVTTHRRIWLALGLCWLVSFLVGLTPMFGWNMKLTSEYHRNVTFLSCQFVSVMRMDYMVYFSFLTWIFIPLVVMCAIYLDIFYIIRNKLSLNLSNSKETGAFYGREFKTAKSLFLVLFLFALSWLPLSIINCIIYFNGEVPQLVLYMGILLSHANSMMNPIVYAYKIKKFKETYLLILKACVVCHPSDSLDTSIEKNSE
In words: Displacement of [125I]-ABMECA from human A3 adenosine receptor expressed in CHO cell membranes after 120 mins by scintillation counting method. For orientation: Loss of bound radioactivity is the signal in a displacement assay; it reports binding, not function.

Assay [7] deals with T3, Adenosine receptor A2b (Homo sapiens, UniProt P29275).
T3 sequence (P29275 whole entry): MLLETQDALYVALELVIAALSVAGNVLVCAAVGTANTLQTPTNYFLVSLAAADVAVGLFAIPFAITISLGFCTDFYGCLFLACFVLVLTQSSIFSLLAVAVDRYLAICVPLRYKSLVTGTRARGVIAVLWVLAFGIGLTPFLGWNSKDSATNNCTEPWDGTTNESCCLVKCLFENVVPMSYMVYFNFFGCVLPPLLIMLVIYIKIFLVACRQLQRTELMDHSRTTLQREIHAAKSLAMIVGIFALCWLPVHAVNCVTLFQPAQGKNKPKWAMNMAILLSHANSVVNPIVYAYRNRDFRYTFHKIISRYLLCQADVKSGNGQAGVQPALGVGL
The assay can be described thus: Antagonist activity at human A2B adenosine receptor assessed as inhibition of NECA-stimulated cAMP level after 30 mins by Alphascreen assay. Type of assay: functional. In a few lines: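 Cells with compounds and anti-cAMP acceptor beads 30 min, then streptavidin donor beads plus biotinylated cAMP 1 h; AlphaScreen read. IC50 by sigmoid nonlinear regression.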

Assay [8] concerns the target T4, Adenosine receptor A1 (Homo sapiens, UniProt P30542).
T4 sequence (P30542 whole entry): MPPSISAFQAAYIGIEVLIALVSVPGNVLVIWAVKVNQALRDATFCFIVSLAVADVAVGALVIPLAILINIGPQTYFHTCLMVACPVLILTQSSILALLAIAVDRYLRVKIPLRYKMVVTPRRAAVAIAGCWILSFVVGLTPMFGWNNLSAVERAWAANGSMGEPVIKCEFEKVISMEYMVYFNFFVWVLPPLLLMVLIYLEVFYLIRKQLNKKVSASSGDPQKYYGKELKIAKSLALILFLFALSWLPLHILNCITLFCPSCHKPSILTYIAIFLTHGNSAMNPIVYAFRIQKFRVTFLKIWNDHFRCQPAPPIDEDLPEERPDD
In words: Displacement of [3H]-DPCPX from human A1 adenosine receptor expressed in CHO cell membranes after 90 mins by scintillation counting method. The essentials: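 Membranes from CHO cells expressing hA1 (50 µg protein/100 µl) incubated with 1 nM [3H]-DPCPX and varying test concentrations, 25°C, 90 min, 50 mM Tris-HCl pH 7.4. Nonspecific binding with 1 µM DPCPX. Filtration over glass fiber filters, scintillation counting.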

Assay [9] deals with T5, Adenosine receptor A1 (Homo sapiens) (UniProt P30542).
T5 sequence (whole entry): T4 sequence (P30542 whole entry)
In words: Modulation of human A1 adenosine receptor expressed in CHO cells assessed as forskolin-stimulated cAMP level after 30 mins by Alphascreen assay relative to control. Type of assay: functional, cell-based. In a few lines: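 In hA1 CHO cells, compounds incubated with Forskolin (5 µM) without agonist; cAMP quantified by AlphaScreen (30 min acceptor-bead step, then 1 h donor beads and biotinylated cAMP). Expressed as % of Forskolin-stimulated cAMP (100%); mean ± SEM.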

Assay [10] concerns the target T4, Adenosine receptor A1. The assay can be described thus: Antagonist activity at human A1 adenosine receptor expressed in CHO cells assessed as inhibition of CCPA-induced reduction of forskolin-stimulated cAMP level after 30 mins by Alphascreen assay. The assay is classed as functional, cell-based. In a few lines: (§3)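 hA1 CHO cells given Forskolin (5 µM) and 1 nM CCPA with varied compound concentrations; AlphaScreen cAMP detection (30 min with acceptor beads, then donor beads/biotinylated cAMP 1 h). IC50 by sigmoid nonlinear regression; Emax as efficacy in reversing CCPA inhibition; mean ± SEM.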

Assay [11] concerns the target T5, Adenosine receptor A1 (Homo sapiens). In words: Antagonist activity at human A1 adenosine receptor expressed in CHO cells assessed as inhibition of CCPA-induced reduction of forskolin-stimulated cAMP level after 30 mins by Alphascreen assay relative to control. The assay is classed as functional, cell-based. In a few lines: as §3
For assay [12], the target named is T1, Adenosine receptor A2a. In words: Displacement of [3H]-ZM 241,385 from human A2A adenosine receptor expressed in CHO cell membranes at 10 uM after 60 mins by scintillation counting method relative to control. In a few lines: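 Using 1 nM [3H]-ZM 241385 on hA2A CHO membranes, 60 min, 4°C, 50 mM Tris-HCl pH 7.4, 10 mM MgCl2; 1 µM ZM 241385 for nonspecific binding; filtered and counted. Percent inhibition measured at 10 µM compound.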

Assay [13] has as its target T6, Adenosine receptor A2b (Homo sapiens) (UniProt P29275).
T6 sequence (whole entry): T3 sequence (P29275 whole entry)
The assay can be described thus: Antagonist activity at human A2B adenosine receptor assessed as inhibition of NECA-stimulated cAMP level at 10 uM after 30 mins by Alphascreen assay relative to control. The assay is classed as functional.

Results on 18 compounds are retold here after ChEMBL document CHEMBL4118252, “Identification of novel thiazolo[5,4-d]pyrimidine derivatives as human A1 and A2A adenosine receptor antagonists/inverse agonists” (Bioorg Med Chem, 2018).

T1 sequence (P29274 whole entry): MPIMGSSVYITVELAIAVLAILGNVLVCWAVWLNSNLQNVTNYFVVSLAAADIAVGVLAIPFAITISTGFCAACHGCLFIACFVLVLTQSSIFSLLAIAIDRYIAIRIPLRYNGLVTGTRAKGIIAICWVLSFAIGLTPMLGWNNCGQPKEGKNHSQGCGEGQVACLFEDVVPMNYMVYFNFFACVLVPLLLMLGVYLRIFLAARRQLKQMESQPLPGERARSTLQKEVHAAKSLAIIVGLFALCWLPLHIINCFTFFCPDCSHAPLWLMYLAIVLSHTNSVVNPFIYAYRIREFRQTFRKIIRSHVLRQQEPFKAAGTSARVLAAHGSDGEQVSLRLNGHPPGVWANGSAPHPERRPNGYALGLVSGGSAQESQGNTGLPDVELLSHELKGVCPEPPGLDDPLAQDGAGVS

`Cc1nc2c(N)nc(NCc3ccccc3)nc2s1`: the Ki (commonly a dissociation constant, usually derived from enzyme kinetics or from competition with a known ligand) in assay [1] came to 532 nM.

Compound `Cc1nc2c(N)nc(NCc3cccs3)nc2s1` yielded a Ki in assay [1] of 313 nM.

For `Nc1nc(NCc2cccs2)nc2sc(-c3ccccc3)nc12`, the concentration for half-maximal inhibition (IC50) – broadly, the point on the concentration scale where inhibition reaches its midpoint – in assay [2] amounted to 43 nM; in assay [3], 36 nM. Also, the Ki in assay [1] came out at 28 nM. Besides, the maximal response (Emax) – broadly, the greatest response seen or fitted, relative to the assay's reference – in assay [4] is 64%; in assay [5], 131%.

As for `Nc1nc(NCCc2ccc(O)cc2)nc2sc(-c3ccccc3)nc12`, the inhibitory constant (Ki) turned out to be 96 nM in assay [1], 1610 nM in [6] and 242 nM in assay [8]. For the same compound, in [7], the half-inhibitory concentration (IC50) stood at 7520 nM.

For `Cc1nc2c(N)nc(NCCc3cccs3)nc2s1`, the IC50 was found to be 102 nM in assay [2], 134 nM in [7], 83 nM in assay [3] and 107 nM in assay [10]. Also, the inhibition constant (Ki) in assay [1] was 61 nM; in [6] it was 1520 nM; in [8] it was 92 nM. Further, the maximal effect (Emax) in assay [4] stood at 58%; in [5], 124%; in assay [11], 98%. Besides, the Activity in assay [9] is 100%.

On to `Nc1nc(NCc2ccccc2)nc2sc(-c3ccccc3)nc12`, for which the Ki in [1] is 116 nM.

For `Cc1nc2c(N)nc(Nc3ccccc3)nc2s1`, in [1], the Ki turned out to be 608 nM.

For `COc1cccc(CNc2nc(N)c3nc(-c4cnccn4)sc3n2)c1`, in assay [1], the Ki was 973 nM.

The compound `Nc1nc(NCc2cccs2)nc2sc(-c3cnccn3)nc12` showed a Ki in [1] of 219 nM.

Take `Nc1nc(Nc2ccccc2)nc2sc(-c3ccccc3)nc12`: the inhibition (in general, how much of the control response was suppressed) in assay [12] was determined as 1%. The same compound yielded an inhibition constant Ki in assay [1] above 10000 nM.

In the case of `Cc1nc2c(N)nc(NCCc3ccccc3)nc2s1`, the inhibition constant (Ki) in [1] is 78 nM; in assay [6], 548 nM; in assay [8], 140 nM. The concentration for half-maximal inhibition (IC50) in [7] was 1100 nM.

With `COc1ccccc1CNc1nc(N)c2nc(-c3ccccc3)sc2n1`, the 50% inhibitory concentration (IC50) in assay [2] stood at 7.63 nM; in [3] it was 5.34 nM. Besides, in assay [1], the affinity corresponds to a Ki of 4.72 nM.

With `COc1ccc(CCNc2nc(N)c3nc(-c4ccccc4)sc3n2)cc1`, the inhibition in assay [13] stood at 33%. Further, the inhibitory constant (Ki) in assay [1] was 403 nM; in assay [6], 3530 nM; in assay [8], 485 nM. The IC50 in assay [7] was above 10000 nM.

In the case of `COc1ccccc1CNc1nc(N)c2nc(-c3cnccn3)sc2n1`, the Ki in assay [1] stood at 79 nM.

In the case of `COc1cccc(CNc2nc(N)c3nc(-c4ccccc4)sc3n2)c1`, the concentration for half-maximal inhibition (IC50) is 66 nM in assay [2] and 48 nM in assay [3]. This compound had a Ki in [1] of 42 nM. The Emax in assay [4] was 52%; in assay [5] it was 128%.

Consider `Nc1nc(NCCc2ccccc2)nc2sc(-c3ccccc3)nc12`, for which the inhibition constant (Ki) was 406 nM in assay [1], 2270 nM in assay [6] and 121 nM in assay [8]. For the same compound, in assay [7], the IC50 is 4380 nM.

Take `COc1ccccc1CNc1nc(N)c2nc(C)sc2n1`: the affinity in assay [1], expressed as Ki, was 135 nM.

In turn, `COc1cccc(CNc2nc(N)c3nc(C)sc3n2)c1` showed a Ki in assay [1] of 212 nM.
